The text below walks through data of ChEMBL document CHEMBL4393678, “Novel Tetrahydroquinazolinamines as Selective Histamine 3 Receptor Antagonists for the Treatment of Obesity” (J Med Chem, 2019).

Data set [1] addresses T1, 5-hydroxytryptamine receptor 2C (Homo sapiens) (UniProt P28335).
T1 sequence (whole entry): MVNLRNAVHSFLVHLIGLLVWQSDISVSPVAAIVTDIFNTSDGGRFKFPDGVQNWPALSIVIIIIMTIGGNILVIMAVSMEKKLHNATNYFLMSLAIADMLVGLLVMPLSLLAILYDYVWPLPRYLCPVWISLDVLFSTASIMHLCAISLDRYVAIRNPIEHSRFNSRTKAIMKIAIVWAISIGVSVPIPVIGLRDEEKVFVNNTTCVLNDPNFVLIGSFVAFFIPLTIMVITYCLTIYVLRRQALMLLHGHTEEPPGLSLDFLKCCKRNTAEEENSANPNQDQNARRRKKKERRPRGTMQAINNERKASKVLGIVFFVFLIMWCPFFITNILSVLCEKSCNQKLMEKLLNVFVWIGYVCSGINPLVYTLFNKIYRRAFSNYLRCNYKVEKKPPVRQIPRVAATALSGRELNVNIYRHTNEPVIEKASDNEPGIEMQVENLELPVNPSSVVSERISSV
Kind of data set: Antagonist activity at 5HT2CR (unknown origin) expressed in HEK293 cells harboring luc2P/NFAT-RE plasmid at 10 uM after 6 to 8 hrs by luciferase reporter gene assay. The data set is classed as cell-based. The essentials:
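NFAT-RE luciferase assay in HEK293T cells transiently co-transfected with luc2P/NFAT-RE plasmid and receptor plasmid. Cells plated in DMEM and incubated overnight at 37 °C, 5% CO₂. Compounds and reference ligands applied for 6-8 h. Luciferase read after adding Bright-Glo substrate (1 mg/ml final).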
In general terms: A reporter such as luciferase makes a cellular process visible.

The nature of data set [2]: Cmax in C57BL/6J mouse brain assessed as 4-(2-Amino-8-methyl-5,6,7,8-tetrahydroquinazolin-4-yl)phenol level at 20 mg/kg, po by LC-MS/MS analysis. The class given is ADME, organism-based. Also noted: dose 20 mg/kg, route oral. As to conditions: in vivo. The essentials:
(§1)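 Male C57BL/6J mice (6-8 weeks, 20 ± 5 g) fasted overnight (12-16 h) got a single 20 mg/kg oral dose as 2.5 mg/mL suspension in 1% w/v gum acacia; n=5 per time point. Serum and brain (PBS homogenate 1:6 w/v) sampled up to 24 h. Parent and demethylated metabolite quantified by LC-MS/MS after liquid-liquid extraction (C18, MRM, phenacetin internal standard; linear 0.25-200 ng/mL). Two-compartment open model fit.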

Data set [3] deals with Mus musculus. Kind of data set: Anti-obesity activity in high fat diet-induced obese C57BL/6J mouse model assessed as change in body weight at 10 mg/kg, po measured after 6 weeks (reference value: 3.86 +/- 0.99 g). The data set is classed as functional. The essentials:
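Male C57BL/6J mice (6–8 weeks, 22–25 g) on high-fat diet, with a normal-chow group included. Daily chronic oral dosing against vehicle for six weeks. Percent body weight change followed over the treatment days, and net body weight change taken at six weeks. n=5-6 per group. Two-way ANOVA, or one-way ANOVA with Newman-Keuls test.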

For data set [4], the target named is D(2) dopamine receptor (Homo sapiens) (UniProt P14416). Kind of data set: Agonist activity at Gi-coupled D2 receptor (unknown origin) expressed in HEK293T cells assessed as inhibition of forskolin-stimulated cAMP accumulation preincubated for 10 to 15 followed by forskolin-stimulation by Glo-sensor assay. The data set is classed as functional, cell-based. Background: Changes in cAMP serve as a functional read-out for many G protein-coupled receptors.

Data set [5] can be described thus: Tmax in C57BL/6J mouse serum at 20 mg/kg, po by LC-MS/MS analysis. The class given is ADME, organism-based. In outline:
as §1

For data set [6], the system named is Mus musculus. Kind of data set: Anti-obesity activity in 16 hrs fasted db/db-induced obese C57BL/6J mouse model assessed as improvement in glucose homeostasis at 20 mg/kg, po treated prior to glucose addition measured after 15 to 120 mins by IPGTT. The data set is classed as functional, organism-based. In outline:
(§2)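 Mice fasted 16 h; baseline tail-vein glucose read by glucometer. Glucose given i.p. at 2 g/kg (C57BL/6J) or 1 g/kg (db/db).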

In data set [7] the test system is Mus musculus. The data set is described as follows: Anorexic effect in 12 hrs fasted db/db-induced obese C57BL/6J mouse model assessed as reduction in cumulative food intake at 20 mg/kg, po pretreated for 30 mins followed by food addition measured after 4 hrs in presence of histidine decarboxylase inhibitor alpha-MDLH. The data set is classed as functional, organism-based. The essentials:
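Mice starved 12 h (8:00 am to 8:00 pm) with water available, then housed singly. Compound given orally in 5% gum acacia in normal saline; vehicle group received the same. Cumulative food intake measured over 4 h of the night phase (9:00 pm to 1:00 am), starting 30 min after dosing. Antagonism arms: imitet 5 mg/kg i.p. 30 min before compound, or α-methyl-DL-histidine 20 mg/kg i.p. 2 h before.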

The target in data set [8] is D(1B) dopamine receptor (Homo sapiens) (UniProt P21918). The data set is described as follows: Agonist activity at Gs-coupled D5 receptor (unknown origin) expressed in HEK293T cells assessed as inhibition of forskolin-stimulated cAMP accumulation preincubated for 10 to 15 followed by forskolin-stimulation by Glo-sensor assay. The data set is classed as functional, cell-based.

Data set [9] in a line: AUClast in C57BL/6J mouse serum assessed as 4-(2-Amino-8-methyl-5,6,7,8-tetrahydroquinazolin-4-yl)phenol level at 20 mg/kg, po by LC-MS/MS analysis. The data set is classed as ADME, organism-based. Also noted: dose 20 mg/kg, time 0 - last, route oral. Particulars: in vivo. In outline:
(§3)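 Male C57BL/6J mice, 6-8 weeks, 20 ± 5 g, fasted overnight (12-16 h), n = 5 per time point. Single 20 mg/kg oral dose given by feeding needle as a 2.5 mg/mL suspension in 1% w/v gum acacia and water. Serum and brain (homogenized 1:6 w/v in PBS) sampled up to 24 h. Liquid-liquid extraction, then LC-MS/MS in positive MRM mode with phenacetin as internal standard. Linear range 0.25-200 ng/mL. Non-compartmental and compartmental analysis.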

A short description of data set [10]: AUClast in C57BL/6J mouse brain at 20 mg/kg, po by LC-MS/MS analysis. The class given is ADME, organism-based. Also noted: dose 20 mg/kg, route oral, time 0 - last. The essentials:
as §3

In data set [11] the test system is Mus musculus. Kind of data set: Anti-obesity activity in high fat diet-induced obese C57BL/6J mouse model assessed as change in HDL level at 10 to 20 mg/kg, po measured after 6 weeks. The class given is functional, organism-based. In outline:
(§4)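 At the end of treatment (six weeks HFD, four weeks db/db), mice euthanized with avertin 350 mg/kg. Blood taken by cardiac puncture into 3.8% sodium citrate. Plasma separated at 4000 rpm and stored at -80 °C. TG, TC, HDLc and LDLc measured on a bio-analyzer.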

A short description of data set [12]: Cmax in C57BL/6J mouse serum at 20 mg/kg, po by LC-MS/MS analysis. Also noted: dose 20 mg/kg, route oral. The class given is ADME, organism-based. In outline:
as §1

A short description of data set [13]: Half life in C57BL/6J mouse serum at 20 mg/kg, po by LC-MS/MS analysis. The class given is ADME, organism-based. In outline: as §1
Data set [14] deals with Mus musculus. The data set is described as follows: In vivo antagonist activity at H3R in 12 hrs fasted db/db-induced obese C57BL/6J mouse model assessed as increase in c-FOS expression in para-ventricular nucleus of hypothalamus at 20 mg/kg, ip measured after 90 mins by immunohistochemistry-based fluorescence assay. The class given is functional, organism-based.
In data set [15] the test system is Mus musculus. The data set is described as follows: Anti-obesity activity in high fat diet-induced obese C57BL/6J mouse model assessed as change in blood TG level at 10 to 20 mg/kg, po measured after 6 weeks. The data set is classed as functional, organism-based. The essentials:
as §4

Data set [16] relates to Mus musculus. Kind of data set: Anti-obesity activity in 16 hrs fasted high fat diet-induced obese C57BL/6J mouse model assessed as change in blood glucose level at 10 to 20 mg/kg, po treated prior to glucose addition measured after 15 to 120 mins by IPGTT. The class given is functional, organism-based. In outline:
as §2

The nature of data set [17]: fCmax in C57BL/6J mouse brain by equilibrium dialysis method. The class given is ADME, tissue-based. In outline:
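Unbound brain level derived from brain concentration after 20 mg/kg oral dose, multiplied by unbound fraction from brain-homogenate equilibrium dialysis; given at Cmax and at 4 h.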
For orientation: Equilibrium dialysis compares concentrations on both sides of a semipermeable membrane.

SMILES strings stand for the structures. Active and inactive are the calls of the source.

Sequence of D(1B) dopamine receptor (Homo sapiens) (P21918 whole entry): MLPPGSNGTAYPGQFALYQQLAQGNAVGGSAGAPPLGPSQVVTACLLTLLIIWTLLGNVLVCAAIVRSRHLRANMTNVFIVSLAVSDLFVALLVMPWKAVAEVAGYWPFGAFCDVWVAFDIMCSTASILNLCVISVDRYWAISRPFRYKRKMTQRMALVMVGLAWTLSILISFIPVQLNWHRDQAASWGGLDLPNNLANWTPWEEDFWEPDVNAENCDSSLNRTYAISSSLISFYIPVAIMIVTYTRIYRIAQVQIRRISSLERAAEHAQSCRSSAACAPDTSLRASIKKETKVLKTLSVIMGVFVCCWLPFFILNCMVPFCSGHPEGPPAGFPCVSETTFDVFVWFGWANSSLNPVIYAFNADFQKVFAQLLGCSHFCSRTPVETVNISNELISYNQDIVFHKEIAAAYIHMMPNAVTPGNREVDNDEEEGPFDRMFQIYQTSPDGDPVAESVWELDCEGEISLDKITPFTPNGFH
Sequence of D(2) dopamine receptor (Homo sapiens) (P14416 whole entry): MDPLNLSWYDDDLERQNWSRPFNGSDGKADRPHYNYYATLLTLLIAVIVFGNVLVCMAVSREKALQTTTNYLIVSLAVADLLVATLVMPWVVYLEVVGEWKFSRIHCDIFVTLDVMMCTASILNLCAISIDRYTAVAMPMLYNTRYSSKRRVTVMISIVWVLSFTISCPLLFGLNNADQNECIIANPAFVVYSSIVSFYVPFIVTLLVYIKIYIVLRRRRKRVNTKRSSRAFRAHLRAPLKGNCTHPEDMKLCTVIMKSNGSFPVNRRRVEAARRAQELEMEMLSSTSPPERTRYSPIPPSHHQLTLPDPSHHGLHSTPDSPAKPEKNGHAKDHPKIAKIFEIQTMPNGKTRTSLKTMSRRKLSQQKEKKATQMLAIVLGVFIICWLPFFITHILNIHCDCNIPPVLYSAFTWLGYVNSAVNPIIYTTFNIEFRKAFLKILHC

As for `COc1ccc(-c2nc(N)nc3c2CCCC3C)cc1` (racemic), the inhibition result in data set [1] and in [4] was “inactive” throughout. Also, the results for the Cmax in data set [2] and in data set [12] were 101 ng/g and 3360 ng/mL, respectively. The Activity in the data set on Mus musculus [3] was determined as 2.6 g. In addition, in data set [5], the Tmax (in general, the time at which the peak concentration occurs) was 0.25 h. For the same compound, the result in the data set with Mus musculus [6] and in the data set with Mus musculus [14] was Active. Moreover, the result in the data set with Mus musculus [7], with Mus musculus [11], in the data set on Mus musculus [15] and with Mus musculus [16] was inactive. Moreover, the INH in [8] was greater than 10 µM. For the same compound, the AUClast in data set [9] came out at 1646.9 ng·h/mL. In addition, the AUC(0-t) – broadly, the area under the concentration-time curve up to a stated or last time point – in data set [10] came to 310 ng·h/mL. Further, in [13], the half-life – broadly, the time needed for the level to fall by half in the phase considered – was 1.9 h. The same compound came in with a fCmax in data set [17] of 334.7 nM.
